Square brackets hold non-standard residues; d marks the D form. Peptide text beside a SMILES is read from it. * marks the point of attachment. Palmitoyl = CCCCCCCCCCCCCCCC(=O)*; Myristoyl = CCCCCCCCCCCCCC(=O)*; Nle = CCCC[C@H](N)C(=O)O
These compounds were tested on SK-MEL-2 (assay: Growth inhibition of SK-Mel2 melanoma cells after 48 hrs by MTT assay). Settings: Homo sapiens, SK-MEL-2, 48 h.
Assay type: functional, cell-based, Homo sapiens
Method in brief: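 Cells seeded at 200-400 per well in DMEM with 10% FBS and left to attach for 24 h. The next day, inhibitor in medium at 2× was added in an equal volume, and cells were incubated 48 h in a CO2 incubator. Reference plates were read at time of addition for T0 density. MTT staining was read as absorbance at 544 nm and compared with untreated control cells.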

Row | IC50 | Compound
1 | > 15000 nM | CCCCCCCCCCCCCCCC(=O)N[C@@H](CC(C)C)C(=O)N[C@H](C(=O)N[C@@H](Cc1ccc(O)cc1)C(=O)N[C@@H](C)C(=O)N[C@@H](Cc1ccc(C(=O)c2ccccc2)cc1)C(=O)N[C@@H](Cc1cnc[nH]1)C(=O)N[C@H](C(=O)N[C@@H](CO)C(=O)N[C@@H](Cc1ccccc1)C(=O)N[C@@H](CCCCN)C(=O)N[C@@H](C)C(=O)N[C@@H](CC(C)C)C(=O)N[C@H](CCSC(=O)CCCC[C@@H]1SC[C@@H]2NC(=O)N[C@@H]21)C(=O)O)[C@@H](C)O)[C@@H](C)O
2 | 1000 nM | CCCCCCCCCCCCCCCC(=O)NCCCC[C@H](NC(=O)[C@H](Cc1ccc(O)cc1)NC(=O)[C@H](CO)NC(=O)[C@@H](NC(=O)[C@H](CCCCN)NC(=O)CNC(=O)[C@H](CO)NC(=O)[C@H](CC(C)C)NC(=O)[C@@H]1CCCN1C(=O)[C@H](CCC(N)=O)NC(=O)[C@H](Cc1ccc(O)cc1)NC(=O)[C@@H](NC(=O)[C@@H](NC(=O)CNC(=O)[C@H](CC(C)C)NC(=O)[C@H](C)NC(=O)[C@H](CCCCN)NC(=O)[C@H](Cc1ccccc1)NC(=O)[C@H](CO)NC(=O)[C@@H](NC(=O)[C@H](Cc1cnc[nH]1)NC(=O)[C@H](Cc1c[nH]c2ccccc12)NC(=O)[C@H](C)NC(=O)[C@H](Cc1ccc(O)cc1)NC(C)=O)[C@@H](C)O)[C@@H](C)O)[C@@H](C)O)[C@@H](C)O)C(=O)O (Ac-YAWHTSFKALGTTYQPLSGKTSYK(Palmitoyl)-OH)
3 | > 15000 nM | CCCC[C@H](NC(=O)[C@H](CCCNC(=N)N)NC(=O)[C@H](CCCNC(=N)N)NC(=O)[C@H](CC(N)=O)NC(=O)[C@@H]1CCCN1C(=O)[C@H](Cc1ccccc1)NC(=O)[C@H](Cc1c[nH]c2ccccc12)NC(=O)[C@@H](NC(=O)[C@H](CCCCN)NC(=O)[C@@H](NC(=O)[C@H](CCC(N)=O)NC(=O)[C@@H](N)CCCNC(=N)N)[C@@H](C)CC)[C@@H](C)CC)C(=O)N[C@@H](CCCCN)C(=O)N[C@@H](Cc1c[nH]c2ccccc12)C(=O)N[C@@H](CCCCN)C(=O)N[C@@H](CCCCN)C(=O)N[C@@H](CC(C)C)C(=O)N[C@H](C(=O)N[C@@H](Cc1ccc(O)cc1)C(=O)N[C@@H](C)C(=O)N[C@@H](Cc1c[nH]c2ccccc12)C(=O)N[C@@H](Cc1cnc[nH]1)C(=O)N[C@H](C(=O)N[C@@H](CO)C(=O)N[C@@H](Cc1ccccc1)C(=O)N[C@@H](CCCCN)C(=O)N[C@@H](C)C(=O)N[C@@H](CC(C)C)C(=O)O)[C@@H](C)O)[C@@H](C)O (H-RQIKIWFPNRR[Nle]KWKKLTYAWHTSFKAL-OH)
4 | 1500 nM | CCCCCCCCCCCCCCCC(=O)N[C@@H](CC(C)C)C(=O)N[C@@H](Cc1ccccc1)C(=O)N[C@@H](CO)C(=O)N[C@H](C(=O)N[C@@H](CCCCN)C(=O)N[C@@H](CO)C(=O)N[C@@H](CC(N)=O)C(=O)N[C@@H](Cc1c[nH]cn1)C(=O)N1CCC[C@H]1C(=O)NCC(=O)N[C@@H](CC(C)C)C(=O)N[C@@H](CC(C)C)C(=O)N[C@@H](CO)C(=O)N[C@@H](CCC(=O)O)C(=O)N[C@@H](CCCCN)C(=O)N[C@@H](C)C(=O)N[C@@H](C)C(=O)N[C@@H](CO)C(=O)N[C@@H](CCCCN)C(=O)N[C@H](C(=O)N[C@@H](CC(N)=O)C(=O)N[C@@H](CCC(=O)O)C(=O)N[C@H](C(=O)N[C@@H](CCSC)C(=O)N[C@@H](CC(C)C)C(=O)N[C@@H](CCCNC(=N)N)C(=O)O)[C@@H](C)O)[C@@H](C)CC)[C@@H](C)CC (Palmitoyl-LFSIKSNHPGLLSEKAASKINETMLR-OH)
5 | 90 nM | CCCCCCCCCCCCCCCC(=O)N[C@@H](CC(C)C)C(=O)N[C@H](C(=O)N[C@@H](Cc1ccc(O)cc1)C(=O)N[C@@H](C)C(=O)N[C@@H](Cc1c[nH]c2ccccc12)C(=O)N[C@@H](Cc1cnc[nH]1)C(=O)N[C@H](C(=O)N[C@@H](CO)C(=O)N[C@@H](Cc1ccccc1)C(=O)N[C@@H](CCCCN)C(=O)N[C@@H](C)C(=O)O)[C@@H](C)O)[C@@H](C)O (Palmitoyl-LTYAWHTSFKA-OH)

Further lines, the compound ahead of its results:

Row | Compound | IC50
6 | CCCCCCCCCCCCCCCC(=O)NCCCC[C@H](NC(=O)[C@H](Cc1ccc(O)cc1)NC(=O)[C@H](CO)NC(=O)[C@@H](NC(=O)[C@H](CCCCN)NC(=O)CNC(=O)[C@H](CO)NC(=O)[C@H](CC(C)C)NC(=O)[C@@H]1CCCN1C(=O)[C@H](CCC(N)=O)NC(=O)[C@H](Cc1ccc(O)cc1)NC(=O)[C@@H](NC(=O)[C@@H](NC(=O)CNC(C)=O)[C@@H](C)O)[C@@H](C)O)[C@@H](C)O)C(=O)O (Ac-GTTYQPLSGKTSYK(Palmitoyl)-OH) | 2700 nM
7 | CCCCCCCCCCCCCCCC(=O)NCCCC[C@H](NC(=O)[C@H](CCCNC(=N)N)NC(=O)[C@H](CC(C)C)NC(=O)[C@H](CCSC)NC(=O)[C@@H](NC(=O)[C@H](CCC(=O)O)NC(=O)[C@H](CC(N)=O)NC(=O)[C@@H](NC(=O)[C@H](CCCCN)NC(=O)[C@H](CO)NC(=O)[C@H](C)NC(=O)[C@H](C)NC(=O)[C@H](CCCCN)NC(=O)[C@H](CCC(=O)O)NC(=O)[C@H](CO)NC(=O)[C@H](CC(C)C)NC(=O)[C@H](CC(C)C)NC(=O)CNC(=O)[C@@H]1CCCN1C(=O)[C@H](Cc1c[nH]cn1)NC(=O)[C@H](CC(N)=O)NC(=O)[C@H](CO)NC(=O)[C@H](CCCCN)NC(=O)[C@@H](NC(=O)[C@H](CO)NC(=O)[C@H](Cc1ccccc1)NC(=O)[C@H](CC(C)C)NC(C)=O)[C@@H](C)CC)[C@@H](C)CC)[C@@H](C)O)C(=O)O (Ac-LFSIKSNHPGLLSEKAASKINETMLRK(Palmitoyl)-OH) | 950 nM
8 | CCCCCCCCCCCCCCCC(=O)NCCCC[C@H](NC(=O)[C@H](Cc1ccc(O)cc1)NC(=O)[C@H](CO)NC(=O)[C@@H](NC(=O)[C@H](CCCCN)NC(=O)CNC(=O)[C@H](CO)NC(=O)[C@H](CC(C)C)NC(=O)[C@@H]1CCCN1C(=O)[C@H](CCC(N)=O)NC(=O)[C@H](Cc1ccc(O)cc1)NC(=O)[C@@H](NC(=O)[C@@H](NC(=O)CNC(=O)[C@H](CC(C)C)NC(=O)[C@H](C)NC(=O)[C@H](CCCCN)NC(=O)[C@H](Cc1ccccc1)NC(=O)[C@H](CO)NC(=O)[C@@H](NC(=O)[C@H](Cc1cnc[nH]1)NC(=O)[C@H](Cc1c[nH]c2ccccc12)NC(=O)[C@H](C)NC(=O)[C@H](Cc1ccc(O)cc1)NC(=O)[C@@H](NC(=O)[C@H](CC(C)C)NC(C)=O)[C@@H](C)O)[C@@H](C)O)[C@@H](C)O)[C@@H](C)O)[C@@H](C)O)C(=O)O (Ac-LTYAWHTSFKALGTTYQPLSGKTSYK(Palmitoyl)-OH) | 1000 nM
9 | CCCC[C@H](NC(=O)[C@H](CCCNC(=N)N)NC(=O)[C@H](CCCNC(=N)N)NC(=O)[C@H](CC(N)=O)NC(=O)[C@@H]1CCCN1C(=O)[C@H](Cc1ccccc1)NC(=O)[C@H](Cc1c[nH]c2ccccc12)NC(=O)[C@@H](NC(=O)[C@H](CCCCN)NC(=O)[C@@H](NC(=O)[C@H](CCC(N)=O)NC(=O)[C@H](CCCNC(=N)N)NC(=O)[C@H](CC(C)C)NC(=O)[C@H](C)NC(=O)[C@H](CCCCN)NC(=O)[C@H](Cc1ccccc1)NC(=O)[C@H](CO)NC(=O)[C@@H](NC(=O)[C@H](Cc1cnc[nH]1)NC(=O)[C@H](Cc1c[nH]c2ccccc12)NC(=O)[C@H](C)NC(=O)[C@H](Cc1ccc(O)cc1)NC(=O)[C@@H](NC(=O)[C@H](CC(C)C)NC(C)=O)[C@@H](C)O)[C@@H](C)O)[C@@H](C)CC)[C@@H](C)CC)C(=O)N[C@@H](CCCCN)C(=O)N[C@@H](Cc1c[nH]c2ccccc12)C(=O)N[C@@H](CCCCN)C(=O)N[C@@H](CCCCN)C(=O)O (Ac-LTYAWHTSFKALRQIKIWFPNRR[Nle]KWKK-OH) | > 15000 nM
10 | CCCCCCCCCCCCCCCC(=O)NCCCC[C@H](NC(=O)[C@H](CCCNC(=N)N)NC(=O)[C@H](CC(C)C)NC(=O)[C@H](CCSC)NC(=O)[C@@H](NC(=O)[C@H](CCC(=O)O)NC(=O)[C@H](CC(N)=O)NC(=O)[C@@H](NC(=O)[C@H](CCCCN)NC(=O)[C@H](CO)NC(=O)[C@H](C)NC(=O)[C@H](C)NC(=O)[C@H](CCCCN)NC(=O)[C@H](CCC(=O)O)NC(=O)[C@H](CO)NC(=O)[C@H](CC(C)C)NC(=O)[C@H](CC(C)C)NC(=O)CNC(=O)[C@@H]1CCCN1C(=O)[C@H](Cc1c[nH]cn1)NC(=O)[C@H](CC(N)=O)NC(=O)[C@H](CO)NC(=O)[C@H](CCCCN)NC(=O)[C@@H](NC(=O)[C@H](CO)NC(=O)[C@H](Cc1ccccc1)NC(=O)[C@H](CC(C)C)NC(=O)[C@@H](NC(=O)[C@H](CCSC)NC(=O)[C@@H](NC(=O)CNC(=O)[C@H](CCCNC(=N)N)NC(C)=O)C(C)C)[C@@H](C)O)[C@@H](C)CC)[C@@H](C)CC)[C@@H](C)O)C(=O)O (Ac-RGVMTLFSIKSNHPGLLSEKAASKINETMLRK(Palmitoyl)-OH) | 900 nM
11 | CCCCCCCCCCCCCC(=O)N[C@@H](CC(C)C)C(=O)N[C@H](C(=O)N[C@@H](Cc1ccc(O)cc1)C(=O)N[C@@H](C)C(=O)N[C@@H](Cc1c[nH]c2ccccc12)C(=O)N[C@@H](Cc1cnc[nH]1)C(=O)N[C@H](C(=O)N[C@@H](CO)C(=O)N[C@@H](Cc1ccccc1)C(=O)N[C@@H](CCCCN)C(=O)N[C@@H](C)C(=O)N[C@@H](CC(C)C)C(=O)O)[C@@H](C)O)[C@@H](C)O (Myristoyl-LTYAWHTSFKAL-OH) | 200 nM
12 | CCCCCCCCCCCCCCCC(=O)N[C@@H](CC(C)C)C(=O)N[C@H](C(=O)N[C@@H](Cc1ccc(O)cc1)C(=O)N[C@@H](C)C(=O)N[C@@H](Cc1c[nH]c2ccccc12)C(=O)N[C@@H](Cc1cnc[nH]1)C(=O)N[C@H](C(=O)N[C@@H](CO)C(=O)N[C@@H](Cc1ccccc1)C(=O)N[C@@H](CCCCN)C(=O)O)[C@@H](C)O)[C@@H](C)O (Palmitoyl-LTYAWHTSFK-OH) | 60 nM
13 | CCCCCCCCCCCCCCCC(=O)N[C@@H](CC(C)C)C(=O)N[C@H](C(=O)N[C@@H](Cc1ccc(O)cc1)C(=O)N[C@@H](C)C(=O)N[C@@H](Cc1c[nH]c2ccccc12)C(=O)N[C@@H](Cc1cnc[nH]1)C(=O)N[C@H](C(=O)N[C@@H](CO)C(=O)N[C@@H](Cc1ccccc1)C(=O)N[C@@H](CCCCN)C(=O)N[C@@H](C)C(=O)N[C@@H](CC(C)C)C(=O)O)[C@@H](C)O)[C@@H](C)O (Palmitoyl-LTYAWHTSFKAL-OH) | 80 nM
14 | CCCCCCCCCCCCCCCC(=O)N[C@@H](CC(C)C)C(=O)N[C@H](C(=O)N[C@@H](Cc1ccc(O)cc1)C(=O)N[C@@H](C)C(=O)N[C@@H](Cc1c[nH]c2ccccc12)C(=O)N[C@@H](Cc1cnc[nH]1)C(=O)N[C@H](C(=O)N[C@@H](CO)C(=O)N[C@@H](Cc1ccccc1)C(=O)N[C@@H](CCCCN)C(=O)N[C@@H](C)C(=O)N[C@@H](CC(C)C)C(=O)NCC(=O)N[C@H](C(=O)N[C@H](C(=O)N[C@@H](Cc1ccc(O)cc1)C(=O)N[C@@H](CCC(N)=O)C(=O)N1CCC[C@H]1C(=O)O)[C@@H](C)O)[C@@H](C)O)[C@@H](C)O)[C@@H](C)O (Palmitoyl-LTYAWHTSFKALGTTYQP-OH) | 300 nM

From ChEMBL document CHEMBL1148755, “Structural analogues of smoothened intracellular loops as potent inhibitors of Hedgehog pathway and cancer cell growth” (J Med Chem, 2007)
